The structures appear in SMILES notation. Active and inactive are the calls of the source. The calls are words filed in the database; no cut-off is given here.

For orientation: IC50 means the midpoint of a concentration-inhibition curve. Usually CC50 stands for the concentration that lowers cell viability or growth by half.

Series [1] deals with Leishmania infantum. The experiment in a line: Leishmanicidal activity against promastigote stage of Leishmania infantum MCAN/ES/96/BCN150 infected in BALB/c mouse assessed as reduction of parasite burden in liver at 10 mg/kg, ip qd administered for 5 days measured after 7 days by limiting dilution assay relative to untreated control. Details: scale not given: the % may be the effect or the level left. In kind it is functional. The note with it: route intraperitoneal. Summed up:
(§1)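 BALB/c mice infected intracardially under pentobarbital anaesthesia with 10^7 stationary L. infantum BCN150 promastigotes. From day 21 post-infection, dosed ip once daily for 5 days in 0.1 mL propylene glycol, with an untreated control group. Killed 7 days later; spleen and liver burdens by limiting dilution and expressed as % reduction versus controls.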

For another series, the system named is Leishmania braziliensis. The experiment in a line: Leishmanicidal activity against extracellular promastigote stage of Leishmania braziliensis 2903 assessed as reduction of parasite load after 48 hrs by resazurin dye-based fluorometric analysis. The note with it: Leishmania braziliensis, 2903, 48 h; read-out: IC50. It is filed as functional, organism-based. The method, boiled down:
(§2)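 Log-phase promastigotes cultured in Schneider's medium with 20% heat-inactivated FBS at 26 °C, 2.5 × 10^5 per well. DMSO-dissolved compounds added as 2-fold serial dilutions, final DMSO ≤0.2% (v/v), 48 h at 26 °C. Growth read by 2.5 mM resazurin stock, fluorescence 535/590 nm. Triplicate; IC50 by probit analysis.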
On the technique in general: Resazurin is reduced to fluorescent resorufin, in cell work by metabolically active cells.

Series [2] in a line: Cytotoxicity against mouse J774 cells assessed as reduction of cell viability after 24 hrs by resazurin dye-based fluorometric analysis. Summed up: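 J774 macrophages in RPMI 1640 with 10% heat-inactivated FBS, seeded at 5 × 10^4 cells/well and attached 24 h at 37 °C, 5% CO2. Medium swapped for drug dilutions for 24 h. Then 2.5 mM resazurin stock added for 3 h, fluorescence read at 535 nm excitation / 590 nm emission. Triplicate; CC50 from probit analysis.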

The subject of series [3] is Mus musculus. The experiment in a line: Toxicity in BALB/c mouse infected with promastigote stage of Leishmania infantum MCAN/ES/96/BCN150 assessed as hair loss at 10 mg/kg, ip qd administered for 5 days. In kind it is organism-based. Details: dose 10 mg/kg, route intraperitoneal. The note with it: in vivo, 120 h. The method, boiled down: as §1
Series [4] deals with Leishmania infantum. Nature of the series: Binding affinity to beta-tubulin in promastigote stage of Leishmania infantum assessed as structure disorganization at IC50 after 48 hrs by confocal laser scanning microscopic analysis.
For series [5], the system named is Leishmania infantum. The experiment in a line: Leishmanicidal activity against promastigote stage of Leishmania infantum MCAN/ES/96/BCN150 infected in BALB/c mouse assessed as reduction of parasite burden in liver at 5 mg/kg, ip qd administered for 5 days measured after 7 days by limiting dilution assay relative to untreated control. It is filed as functional. On the set-up: scale not given: the % may be the effect or the level left. The method, boiled down: as §1

The test system of series [6] is Leishmania amazonensis. Nature of the series: Leishmanicidal activity against intracellular amastigote stage of Leishmania amazonensis MHOM/Br/79/Maria infected in mouse J774 cells assessed as reduction of parasite load after 48 hrs by resazurin dye-based fluorometric analysis. It is filed as functional, organism-based. The note with it: Leishmania amazonensis, MHOM/Br/79/Maria, J774, 48 h; read-out: IC50. Summed up: (§3)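 J774 macrophages (5 × 10^4/well) infected with stationary promastigotes at 1:10, 24 h at 33 °C then 24 h at 37 °C, 5% CO2, and washed free of promastigotes. Then 2-fold serial dilutions in triplicate for 48 h at 37 °C. Cells lysed with RPMI with 0.048% HEPES and 0.006% SDS, transformed in Schneider's 3 days at 26 °C, resazurin 3 h, fluorescence 535/590 nm.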

Series [7] has as its system Mus musculus. Nature of the series: Toxicity in BALB/c mouse infected with promastigote stage of Leishmania infantum MCAN/ES/96/BCN150 assessed as gross weight loss at 10 mg/kg, ip qd administered for 5 days. It is filed as organism-based. On the set-up: dose 10 mg/kg, route intraperitoneal. The following applies: in vivo, 120 h. Summed up:
as §1

Series [8] concerns Leishmania infantum. The experiment in a line: Leishmanicidal activity against promastigote stage of Leishmania infantum MCAN/ES/96/BCN150 infected in BALB/c mouse assessed as reduction of parasite burden in spleen at 5 mg/kg, ip qd administered for 5 days measured after 7 days by limiting dilution assay relative to untreated control. On the set-up: scale not given: the % may be the effect or the level left. In kind it is functional. Summed up: as §1

Series [9] concerns Trypanosoma cruzi. Nature of the series: Trypanocidal activity against intracellular amastigote stage of Trypanosoma cruzi CL-B5 infected in mouse NCTC-929 cells assessed as reduction of parasite load after 7 days by CPRG-based colorimetric analysis. The following applies: nctc-929.
The next series has as its system Leishmania guyanensis. The experiment in a line: Leishmanicidal activity against extracellular promastigote stage of Leishmania guyanensis 141/93 assessed as reduction of parasite load after 48 hrs by resazurin dye-based fluorometric analysis. The following applies: Leishmania guyanensis, 141/93, 48 h; read-out: IC50. In kind it is functional, organism-based. The method, boiled down:
as §2

The test system of series [10] is Leishmania infantum. Nature of the series: Leishmanicidal activity against extracellular promastigote stage of Leishmania infantum MCAN/ES/96/BCN150 assessed as reduction of parasite load after 48 hrs by resazurin dye-based fluorometric analysis. In kind it is functional, organism-based. The following applies: Leishmania infantum, MCAN/ES/96/BCN150, 48 h; read-out: IC50. The method, boiled down:
as §2

Series [11] concerns Leishmania infantum. Nature of the series: Antileishmanial activity against promastigote stage of Leishmania infantum assessed as alteration in nuclear DNA at IC50 after 48 hrs by propidium iodide staining-based confocal laser scanning microscopic analysis. In kind it is functional, organism-based.
In series [12] the test system is Leishmania infantum. Nature of the series: Leishmanicidal activity against intracellular amastigote stage of Leishmania infantum MCAN/ES/96/BCN150 infected in mouse J774 cells assessed as reduction of parasite load after 48 hrs by resazurin dye-based fluorometric analysis. It is filed as functional, organism-based. The following applies: Leishmania infantum, MCAN/ES/96/BCN150, J774, 48 h; read-out: IC50. The method, boiled down:
as §3

The test system of series [13] is Trypanosoma cruzi. Nature of the series: Trypanocidal activity against extracellular epimastigote stage of Trypanosoma cruzi CL-B5 assessed as reduction of parasite load after 72 hrs by CPRG-based colorimetric analysis.
Series [14] is described as follows: Selectivity index, ratio of CC50 for mouse J774 cells to IC50 for extracellular promastigote stage of Leishmania guyanensis 141/93. In kind it is functional.
Series [15] concerns Leishmania infantum. Nature of the series: Antileishmanial activity against promastigote stage of Leishmania infantum assessed as alteration in kinetoplast DNA at IC50 after 48 hrs by propidium iodide staining-based confocal laser scanning microscopic analysis. In kind it is functional, organism-based.
Series [16] relates to Leishmania amazonensis. The experiment in a line: Leishmanicidal activity against extracellular promastigote stage of Leishmania amazonensis MHOM/Br/79/Maria assessed as reduction of parasite load after 48 hrs by resazurin dye-based fluorometric analysis. It is filed as functional, organism-based. The note with it: Leishmania amazonensis, MHOM/Br/79/Maria, 48 h; read-out: IC50. Summed up:
as §2

Series [17] has as its system Leishmania infantum. Nature of the series: Leishmanicidal activity against promastigote stage of Leishmania infantum MCAN/ES/96/BCN150 infected in BALB/c mouse assessed as reduction of parasite burden in spleen at 10 mg/kg, ip qd administered for 5 days measured after 7 days by limiting dilution assay relative to untreated control. In kind it is functional. On the set-up: scale not given: the % may be the effect or the level left. The note with it: route intraperitoneal. Summed up:
as §1

A short description of series [18]: Selectivity index, ratio of CC50 for mouse J774 cells to IC50 for extracellular promastigote stage of Leishmania infantum MCAN/ES/96/BCN150. In kind it is functional.
Series [19] is described as follows: Selectivity index, ratio of CC50 for mouse J774 cells to IC50 for extracellular promastigote stage of Leishmania amazonensis MHOM/Br/79/Maria. In kind it is functional.
Series [20] is described as follows: Selectivity index, ratio of CC50 for mouse J774 cells to IC50 for extracellular promastigote stage of Leishmania braziliensis 2903. In kind it is functional.

As for `O=S(=O)(Nc1ccc2[nH]ncc2c1)c1ccccc1`, the Activity is given as 97.57% with Leishmania infantum [1]; “Non-toxic” in the series with Mus musculus [3]; 78.9% in the series on Leishmania infantum [5] (route intraperitoneal); “Non-toxic” with Mus musculus [7]; 55.5% in the series with Leishmania infantum [8] (route intraperitoneal); 96.34% in the series with Leishmania infantum [17]. Moreover, the IC50 is 40.3 µM with Leishmania braziliensis; 30.8 µM in the series on Leishmania amazonensis [6]; “Not Active” with Trypanosoma cruzi [9]; 47.9 µM in the series with Leishmania guyanensis; 37.3 µM in the series with Leishmania infantum [10]; 83.2 µM in the series on Leishmania infantum [12]. For the same compound, the IC50 result in the series with Trypanosoma cruzi [13] is “Not Active”; in the series on Leishmania amazonensis [16], 38.7 µM. Further, in series [2], the CC50 at 24 h was at least 300 µM. For the same compound, the result in the series on Leishmania infantum [4] was Active. In addition, the result in the series with Leishmania infantum [11] and in the series on Leishmania infantum [15] was inactive. Besides, the “Ratio CC50/IC50” value in series [14] is over 5.3; in series [18], over 6.9.

`Cc1cc2cc(NS(=O)(=O)c3ccccc3)ccc2[nH]1`: the IC50 is 29 µM in the series with Leishmania braziliensis; 64.1 µM with Leishmania amazonensis [6]; “Not Active” with Trypanosoma cruzi [9]; 20.9 µM in the series on Leishmania guyanensis; 23.4 µM with Leishmania infantum [10]; 47.3 µM in the series on Leishmania infantum [12]. In addition, the IC50 result in the series with Trypanosoma cruzi [13] was “Not Active”; in the series on Leishmania amazonensis [16] it was 15.4 µM. In addition, the values for the Ratio CC50/IC50 in [19] and in [20] were over 16.6 and over 8.8, respectively. In addition, the CC50 at 24 h in series [2] was at least 300 µM. The outcome with Leishmania infantum [5] and with Leishmania infantum [8] was inactive.

Source of the values: ChEMBL document CHEMBL3085685, “In vitro and in vivo antileishmanial and trypanocidal studies of new N-benzene- and N-naphthalenesulfonamide derivatives” (J Med Chem, 2013).
